One assay deals with Escherichia coli. Kind of assay: Antimicrobial activity against Escherichia coli ATCC […] after 18 to 24 hrs by alamar blue assay. In kind it is functional. Particulars: Escherichia coli; read-out: MIC. In outline: (§1)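 Broth microdilution per NCCLS in Mueller-Hinton broth, 8-point twofold dilutions, 384-well format. Exponential-phase cells at 5 × 10^5 cells/ml incubated with compound 18–24 h at 37 °C, then 20% Alamar blue added and fluorescence read. MIC90 taken as the lowest concentration preventing at least 90% bacterial growth.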
(The colour change of resazurin is a common sign of viable cells or microbes.)

For assay [1], the system named is Staphylococcus aureus. Kind of assay: Antimicrobial activity against methicillin-resistant Staphylococcus aureus isolate NTUH4722 after 18 to 24 hrs by alamar blue assay. Type of assay: functional. In outline:
(§2)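 Broth microdilution per NCCLS standard, Mueller-Hinton broth, 8-point twofold dilutions; exponentially growing cells at 5 10^5 cells/ml with compound, 18–24 h at 37 C; 20% Alamar blue added, fluorescence read; MIC90 taken as lowest concentration preventing at least 90% growth.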

The test system of assay [2] is Staphylococcus aureus. Kind of assay: Antimicrobial activity against Staphylococcus aureus ATCC 29213 after 18 to 24 hrs by alamar blue assay.
For assay [3], the system named is Staphylococcus aureus. Description: Antimicrobial activity against oxacillin- and methicillin-resistant Staphylococcus aureus isolate Sa-OXA-R2 after 18 to 24 hrs by alamar blue assay. Type of assay: functional. The method in brief:
as §2

For another assay, the system named is Pseudomonas aeruginosa. Description: Antimicrobial activity against Pseudomonas aeruginosa ATCC 25619 after 18 to 24 hrs by alamar blue assay. Type of assay: functional. Particulars: Pseudomonas aeruginosa, ATCC 25619; read-out: MIC. In outline:
as §1

For assay [4], the system named is Mycolicibacterium smegmatis. Description: Antimicrobial activity against Mycobacterium smegmatis BCRC 11565 after 18 to 24 hrs by alamar blue assay. Type of assay: functional. Particulars: Mycolicibacterium smegmatis, BCRC 11565; read-out: MIC. The method in brief:
as §1

Another assay has as its system Bacillus subtilis. Kind of assay: Antimicrobial activity against Bacillus subtilis ATCC 23857 after 18 to 24 hrs by alamar blue assay. Type of assay: functional. The method in brief:
as §1

Another assay concerns Acinetobacter baumannii. Description: Antimicrobial activity against Acinetobacter baumannii ATCC 49139 after 18 to 24 hrs by alamar blue assay. Particulars: Acinetobacter baumannii, ATCC 49139; read-out: MIC. In kind it is functional. The method in brief:
as §1

Assay [5] relates to Stenotrophomonas maltophilia. Kind of assay: Antimicrobial activity against Stenotrophomonas maltophilia ATCC 13637 after 18 to 24 hrs by alamar blue assay. Type of assay: functional. Particulars: Stenotrophomonas maltophilia, ATCC 13637; read-out: MIC. The method in brief:
as §1

Assay [6] has as its system Staphylococcus aureus. Kind of assay: Antimicrobial activity against methicillin-resistant Staphylococcus aureus ATCC 33592 after 18 to 24 hrs by alamar blue assay. Type of assay: functional. The note with it: Staphylococcus aureus, ATCC 33592; read-out: MIC. The method in brief: as §2
The test system of the next assay is Serratia marcescens. Kind of assay: Antimicrobial activity against Serratia marcescens ATCC 14756 after 18 to 24 hrs by alamar blue assay. Type of assay: functional. The note with it: Serratia marcescens, ATCC 14756; read-out: MIC. In outline: as §1

Structures are written as SMILES. Values after ≈ are worked out from the molar mass of the structure shown. A value given as a limit tells only on which side of the number the result lay.

As for `CCCc1cc(O)nc(N2NC(C)=CC2NC(=O)c2cccs2)n1` (centres undefined), the MIC (as a rule, the smallest concentration in the dilution series that meets the test's criterion for growth inhibition) in the assay with Escherichia coli was greater than 256 µg/mL; in the assay with Staphylococcus aureus [1] it was 1 µg/mL (≈ 2.89 µM); with Staphylococcus aureus [2] it was 1 µg/mL (≈ 2.89 µM); against Staphylococcus aureus [3], 1 µg/mL (≈ 2.89 µM); in the assay with Pseudomonas aeruginosa it was greater than 256 µg/mL; in [4], 0.25 µg/mL (≈ 0.724 µM). The MIC was 0.25 µg/mL (≈ 0.724 µM) with Bacillus subtilis; greater than 256 µg/mL in the assay on Acinetobacter baumannii; greater than 256 µg/mL in [5]; 1 µg/mL (≈ 2.89 µM) with Staphylococcus aureus [6]; greater than 256 µg/mL in the assay with Serratia marcescens.

Take `O=C(Nc1nnc(-c2ccc(Br)cc2)o1)c1cccc(F)c1`: the MIC in the assay with Escherichia coli is greater than 256 µg/mL; against Staphylococcus aureus [1], 0.5 µg/mL (≈ 1.38 µM); in the assay with Staphylococcus aureus [2], 2 µg/mL (≈ 5.52 µM); against Staphylococcus aureus [3] it was 0.5 µg/mL (≈ 1.38 µM); in the assay with Pseudomonas aeruginosa, greater than 256 µg/mL; in assay [4], 0.5 µg/mL (≈ 1.38 µM). The MIC is 0.5 µg/mL (≈ 1.38 µM) in the assay on Bacillus subtilis; greater than 256 µg/mL in the assay with Acinetobacter baumannii; greater than 256 µg/mL in assay [5]; 0.5 µg/mL (≈ 1.38 µM) in the assay on Staphylococcus aureus [6]; greater than 256 µg/mL in the assay with Serratia marcescens.

As for `CCC1Sc2ccc(S(=O)(=O)Nc3ccc(C)cc3C)cc2NC1=O` (centres undefined), the MIC is greater than 256 µg/mL in the assay on Escherichia coli; 4 µg/mL (≈ 10.6 µM) against Staphylococcus aureus [1]; 1 µg/mL (≈ 2.66 µM) with Staphylococcus aureus [2]; greater than 64 µg/mL in the assay on Staphylococcus aureus [3]; greater than 256 µg/mL in the assay on Pseudomonas aeruginosa; greater than 64 µg/mL in [4]. Also, the MIC was less than 0.03 µg/mL in the assay on Bacillus subtilis; greater than 256 µg/mL with Acinetobacter baumannii; greater than 256 µg/mL in assay [5]; 8 µg/mL (≈ 21.2 µM) in the assay on Staphylococcus aureus [6]; greater than 256 µg/mL with Serratia marcescens.

`Cc1c(CC(=O)N[C@@H](C(=O)O)c2ccccc2)c(=O)oc2c(C)c3occ(-c4ccc(Cl)cc4)c3cc12`: the MIC is greater than 256 µg/mL in the assay on Escherichia coli; 2.5 µg/mL (≈ 4.85 µM) with Staphylococcus aureus [1]; 2.5 µg/mL (≈ 4.85 µM) in the assay with Staphylococcus aureus [2]; 2.5 µg/mL (≈ 4.85 µM) in the assay on Staphylococcus aureus [3]; greater than 256 µg/mL in the assay on Pseudomonas aeruginosa; 1 µg/mL (≈ 1.94 µM) in assay [4]. Also, the MIC against Bacillus subtilis was greater than 64 µg/mL; in the assay on Acinetobacter baumannii, greater than 256 µg/mL; in [5] it was greater than 256 µg/mL; with Staphylococcus aureus [6] it was 2.5 µg/mL (≈ 4.85 µM); in the assay on Serratia marcescens, greater than 256 µg/mL.

For the molecule `CC(C)N1C(=O)/C(=C/c2ccc([N+](=O)[O-])o2)SC1=S`, the MIC was found to be 16 µg/mL (≈ 53.6 µM) in the assay with Escherichia coli; 2 µg/mL (≈ 6.7 µM) in the assay on Staphylococcus aureus [1]; 0.25 µg/mL (≈ 0.838 µM) in the assay with Staphylococcus aureus [2]; 1 µg/mL (≈ 3.35 µM) against Staphylococcus aureus [3]; 2 µg/mL (≈ 6.7 µM) in the assay with Pseudomonas aeruginosa; 1 µg/mL (≈ 3.35 µM) in assay [4]. In addition, the MIC against Bacillus subtilis is less than 0.03 µg/mL; with Acinetobacter baumannii, greater than 256 µg/mL; in [5], greater than 256 µg/mL; in the assay with Staphylococcus aureus [6], 1 µg/mL (≈ 3.35 µM); with Serratia marcescens it was greater than 256 µg/mL.

With `CCc1c(C)nc(N2NC(C)=CC2NC(=O)c2ccccc2I)nc1O` (centres undefined), the MIC with Escherichia coli is greater than 256 µg/mL; against Staphylococcus aureus [1] it was 0.5 µg/mL (≈ 1.07 µM); against Staphylococcus aureus [2], 0.5 µg/mL (≈ 1.07 µM); against Staphylococcus aureus [3] it was 0.5 µg/mL (≈ 1.07 µM); in the assay on Pseudomonas aeruginosa it was greater than 256 µg/mL; in [4] it was 0.25 µg/mL (≈ 0.537 µM). For the same molecule, the MIC against Bacillus subtilis was 0.25 µg/mL (≈ 0.537 µM); in the assay on Acinetobacter baumannii, greater than 256 µg/mL; in assay [5], greater than 256 µg/mL; in the assay with Staphylococcus aureus [6], 1 µg/mL (≈ 2.15 µM); in the assay with Serratia marcescens it was greater than 256 µg/mL.

In the case of `CCOc1ccccc1N(C)S(=O)(=O)c1ccc2c(c1)NC(=O)C(C)S2` (centres undefined), the MIC is greater than 256 µg/mL in the assay with Escherichia coli; 8 µg/mL (≈ 20.4 µM) with Staphylococcus aureus [1]; 4 µg/mL (≈ 10.2 µM) against Staphylococcus aureus [2]; greater than 64 µg/mL with Staphylococcus aureus [3]; greater than 256 µg/mL in the assay on Pseudomonas aeruginosa; greater than 64 µg/mL in assay [4]. In addition, the MIC is less than 0.03 µg/mL against Bacillus subtilis; greater than 256 µg/mL with Acinetobacter baumannii; greater than 256 µg/mL in [5]; 8 µg/mL (≈ 20.4 µM) in the assay with Staphylococcus aureus [6]; greater than 256 µg/mL in the assay on Serratia marcescens.

`CC[C@@H](C)[C@H](NC(=O)Cc1c(C)c2cc3c(-c4ccc(Cl)cc4)coc3c(C)c2oc1=O)C(=O)O`: the MIC was greater than 256 µg/mL in the assay on Escherichia coli; 2.5 µg/mL (≈ 5.04 µM) in the assay with Staphylococcus aureus [1]; 2.5 µg/mL (≈ 5.04 µM) against Staphylococcus aureus [2]; 2.5 µg/mL (≈ 5.04 µM) in the assay with Staphylococcus aureus [3]; greater than 256 µg/mL with Pseudomonas aeruginosa; 1 µg/mL (≈ 2.02 µM) in assay [4]. In addition, the MIC with Bacillus subtilis was greater than 64 µg/mL; with Acinetobacter baumannii, greater than 256 µg/mL; in [5], greater than 256 µg/mL; with Staphylococcus aureus [6] it was 2.5 µg/mL (≈ 5.04 µM); in the assay on Serratia marcescens, greater than 256 µg/mL.

Turning to `O=C(Nc1nnc(-c2ccccc2Cl)o1)c1cccc(C(F)(F)F)c1`, the MIC was greater than 256 µg/mL with Escherichia coli; 2 µg/mL (≈ 5.44 µM) with Staphylococcus aureus [1]; 1 µg/mL (≈ 2.72 µM) against Staphylococcus aureus [2]; 0.5 µg/mL (≈ 1.36 µM) against Staphylococcus aureus [3]; greater than 256 µg/mL in the assay on Pseudomonas aeruginosa; 0.5 µg/mL (≈ 1.36 µM) in assay [4]. For the same molecule, the MIC is 0.5 µg/mL (≈ 1.36 µM) in the assay on Bacillus subtilis; greater than 256 µg/mL in the assay with Acinetobacter baumannii; greater than 256 µg/mL in assay [5]; 0.5 µg/mL (≈ 1.36 µM) with Staphylococcus aureus [6]; greater than 256 µg/mL in the assay with Serratia marcescens.

The values above are taken from ChEMBL document CHEMBL1629439, “High-throughput identification of antibacterials against methicillin-resistant Staphylococcus aureus (MRSA) and the transglycosylase” (Bioorg Med Chem, 2010).
